Screening data: PubChem, Sanford-Burnham Center for Chemical Genomics
This is a sample that favours compounds with a hit; in the whole collection about 0.72% have one here.
hIAP inh: blocks human intestinal alkaline phosphatase | inhibition, % at 10 µM | purified IAP, CDP-Star luminescence, 30 min | AID 2544 | P09923 | 0.12% of 330,000 active;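 active means inhibition reaching a set limit with compound at 10 µM in the primary screen, cut at about 35% in these data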
Target sequence (P09923 whole entry, looked up): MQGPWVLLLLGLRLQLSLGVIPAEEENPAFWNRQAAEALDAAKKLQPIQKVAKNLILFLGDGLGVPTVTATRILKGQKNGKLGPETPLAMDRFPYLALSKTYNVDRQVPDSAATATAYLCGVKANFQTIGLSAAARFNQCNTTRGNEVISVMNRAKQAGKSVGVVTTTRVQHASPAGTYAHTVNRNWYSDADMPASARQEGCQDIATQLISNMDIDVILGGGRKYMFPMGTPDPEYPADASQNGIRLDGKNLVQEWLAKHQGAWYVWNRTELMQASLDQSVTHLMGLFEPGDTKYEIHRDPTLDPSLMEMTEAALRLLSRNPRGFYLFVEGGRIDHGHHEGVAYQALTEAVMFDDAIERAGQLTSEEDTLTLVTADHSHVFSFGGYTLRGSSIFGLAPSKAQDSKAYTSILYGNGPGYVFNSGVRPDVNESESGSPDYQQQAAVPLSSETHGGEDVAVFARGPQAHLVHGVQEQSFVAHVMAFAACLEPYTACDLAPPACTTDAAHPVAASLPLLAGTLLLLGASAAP
hIAP activ: increases human intestinal alkaline phosphatase activity. 0.16% of 330,000 active. activation factor at 10 µM. purified human IAP, CDP-Star luminescence, 30 min; active compounds read high; 1 = vehicle-only enzyme, 0 = enzyme-free background. P09923;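 active means activation factor of the enzyme at least 2-fold when tested at 20 µM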
bIAP act: increases bovine intestinal alkaline phosphatase activity. purified bovine IAP, CDP-star luminescence, 30 min; active compounds read high; fold of DMSO-control signal, blank-subtracted. activation factor at 20 µM. 0.17% of 200,000 active. AID 1016;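 active means activation factor of 2 or more at 20 µM, a signal rise over negative controls twice the positive control's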
bIAP inh: blocks bovine intestinal alkaline phosphatase activity; purified bovine IAP, CDP-star luminescence, 30 min; inhibition, % at 20 µM; 190,000 tested, under 10 active; AID 1019;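 active means over 50% inhibition of intestinal alkaline phosphatase at 20 µM in the single-dose screen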
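System: Purified bovine intestinal alkaline phosphatase (IAP) enzyme | Input: IAP diluted 1/65,000,000 in the well | Also added: CDP-star chemiluminescent phosphatase substrate, 30 µM final | Dosing: 20 µM single dose | Times: Enzyme reaction for 30 min at room temperature | Detection: Luminescence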
mIAP block: mouse IAP inhibition; purified mouse IAP, CDP-Star luminescence, 30 min; 0.2% of 330,000 active; AID 2806; inhibition, % at 10 µM;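 active means inhibition of at least 40% at 10 µM in the primary screen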
mIAP activ: mouse IAP activation. muIAP, CDP-Star luminescence, 30 min; active compounds read high; 1 = vehicle-only enzyme signal, 0 = enzyme-free wells. activation factor at 10 µM. 0.24% of 330,000 active;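 active means activation factor of at least 2 at 20 µM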
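System: mouse IAP enzyme. Reagent: CDP-Star chemiluminescent phosphatase substrate. Benchmarks: DMSO wells, no-enzyme wells. Times: 30 min enzyme-substrate-compound incubation at room temperature. Detection: luminescence from enzymatic CDP-Star hydrolysis. Doses: test compounds delivered from DMSO solution.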
mIAP inh conf: mouse IAP inhibition confirmation; shares compounds with mIAP block; purified mouse IAP, CDP-Star luminescence, 30 min; inhibition, % at 10 µM; 4.7% of 11,000 active;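 active means inhibition of at least 40% at 10 µM in either of the two replicates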
Of the large screens only hits and unclear results are named; the others gave an inactive call (follow-up assays come after a bar, where shown).

CCOC(=O)C1=C(c2ccccc2)N=c2s/c(=C\c3cccc(O)c3)c(=O)n2C1c1cccs1 (centres undefined)	none
CCCOC1CCCN(Cc2nc(-c3cnccn3)no2)C1 (centres undefined)	none
CC(C)(C)c1ccc(COC(=O)Nc2ccc(F)cc2)cc1	none
C=C(C)c1cccc(C(C)(C)NC(=O)NC(c2ccccc2)c2ccc(OC)cc2)c1 (centres undefined)	mIAP activ 12 | mIAP inh conf inactive
O=C(NCc1csc2ccccc12)Nc1cc(Cl)cc(Cl)c1	mIAP activ 3.7 (no result: bIAP act, bIAP inh) | mIAP inh conf inactive
O=C(O)c1ccccc1-c1ccc(/C=c2\sc3nc4cc(Br)cnc4n3c2=O)o1	mIAP block 78.2 | mIAP inh conf 74.6
O=C(Nc1cccc(Cl)c1)Nc1cccc(Cl)c1	mIAP activ 2.6 | mIAP inh conf inactive
COc1cc(/C=N/n2c(-c3n[nH]c4c3CCC4)n[nH]c2=S)cc(OC)c1O	none (no result: bIAP act, bIAP inh)
CC(=O)c1sc(C(=O)O)c(-c2ccco2)c1-c1ccco1	mIAP block 54.9 (no result: bIAP act, bIAP inh) | mIAP inh conf 63.6
Cc1cccc(C)c1NC(=O)CC1SC2=NCCN2C1=O (centres undefined)	none
O=c1cc(-c2ccc(O)cc2)oc2c1ccc1ccccc12	none (no result: bIAP act, bIAP inh)
Cc1ccc2[nH]c3c(NCc4ccccc4)ncnc3c2c1	mIAP activ 3.04 (no result: bIAP act, bIAP inh) | mIAP inh conf inactive
CCNC(=O)Nc1ccccc1C(=O)OC	none
COc1ccccc1C(=O)NNC(=O)c1cccc(F)c1	none
C/C(=N\NC(=O)c1cc(O)cc(O)c1)c1ccc(NC(=O)Cc2ccccc2)cc1	mIAP block 50.5 (no result: bIAP act, bIAP inh) | mIAP inh conf 56.8
O=C(CSc1n[nH]c(-c2ccccc2)n1)c1ccc(O)c(O)c1	mIAP block 65.0 (no result: bIAP inh) | mIAP inh conf 69.0
CCCSc1cc(NCCOC(=O)CCC)c([N+](=O)[O-])c2nonc12	none (no result: bIAP inh)
Cc1ccc(/C=c2\sc3nc(-c4ccco4)nn3c2=O)o1	mIAP block 60.1 | mIAP inh conf 81.4
O=C(Nc1cccc(Cl)c1)NC1CC2CCC1C2 (centres undefined)	mIAP activ 3.2 (no result: bIAP act, bIAP inh) | mIAP inh conf inactive
C=CCn1c(SC2CCOC2=O)nc2sc(CC)cc2c1=O (centres undefined)	none
O=c1oc2cc(O)ccc2s1	mIAP block 47.6 (no result: bIAP act, bIAP inh) | mIAP inh conf 71.5
O=C(N/N=C/c1ccc(O)c(O)c1)N/N=C/c1ccc(O)c(O)c1	mIAP block 49 (no result: bIAP act, bIAP inh) | mIAP inh conf 72
CCOc1ccc(NC(=O)C2CCCN(S(=O)(=O)c3c(C)nn(C)c3C)C2)cc1 (centres undefined)	none
COc1ccccc1N(CC(O)Cn1c2ccccc2c2ccccc21)S(=O)(=O)c1ccccc1 (centres undefined)	none
Cn1c(=O)n(C)c2cc([N+](=O)[O-])c(N3CCN(S(=O)(=O)c4ccccc4)CC3)cc21	none
C=C(C)c1cccc(C(C)(C)NC(=O)Nc2ccc(OC)cc2)c1	none
CC(O)c1cccc(NC(=O)Nc2cccc(NC(=O)Nc3cccc(C(C)O)c3)c2)c1 (centres undefined)	mIAP activ 2.5 (no result: bIAP act, bIAP inh) | mIAP inh conf inactive
O=C(O)c1cc(-c2ccco2)[nH]n1	mIAP block 69.4 | mIAP inh conf 68.0
Cc1cc(O)c(C=O)c2c1C(=O)Oc1c(CO)c(O)c3c(c1O2)C(O)OC3=O (centres undefined)	mIAP block 86.6 | mIAP inh conf 62.5
CCOC(=O)c1c2n(c3c(NCc4ccccc4)ncnc13)CCCC2	none
C[C@H](CO)N1C[C@H](C)[C@@H](CN(C)C(=O)Nc2ccccc2)Oc2ccc(NC(=O)Nc3ccccc3)cc2C1=O	mIAP activ 3.07 (no result: bIAP act, bIAP inh) | mIAP inh conf inactive
CCOC(=O)C(=NC1CCS(=O)(=O)C1)NNc1ccccc1Cl (centres undefined)	none (no result: bIAP act, bIAP inh)
CC(C)c1ccc(C(=O)NNC(=O)c2n[nH]c(=O)c3ccccc23)cc1	none (no result: bIAP act, bIAP inh)
CCCn1c(N)c(C(c2ccc(C(=O)OC)cc2)N2CCN(c3ccccc3)CC2)c(=O)[nH]c1=O (centres undefined)	none
O=C1/C(=C\c2ccco2)SC(=S)N1C1CCCCC1	mIAP block 40.2 (no result: bIAP act, bIAP inh) | mIAP inh conf 51.7
